These results are taken from ChEMBL document CHEMBL3774346, “Rational design, synthesis and biological evaluation of 1,3,4-oxadiazole pyrimidine derivatives as novel pyruvate dehydrogenase complex E1 inhibitors” (Bioorg Med Chem, 2016).

In general, EC50 refers to the concentration at which the effect is half-maximal. The low end stands for higher potency in that assay, the high end for lower potency in that assay. By IC50 is commonly meant the point on the concentration scale where inhibition reaches its midpoint. High values mean weaker potency, low ones greater potency. What is called inhibition is the percentage by which the read-out fell short of the control.

The nature of assay [1]: Antibacterial activity against Synechocystis sp. PCC 6803. The format is functional.
Assay [2] can be described thus: Inhibition of Escherichia coli PDHc-E1 expressed in Escherichia coli TB1 using sodium pyruvate as substrate and ThDP after 3 mins by 2,6-DCPIP based microplate reader method. The method in brief:
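The enzyme (7.1 µM) was preincubated 3 min at 37 °C with varied inhibitor in 50 mM K3PO4 pH 7.2, 2.0 mM pyruvate and 0.8 mM 2,6-DCPIP. ThDP (0–200 µM) started the reaction, read as A600 decrease. IC50 came from a Hill fit of initial rates.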

Assay [3] is described as follows: Antibacterial activity against Synechocystis sp. PCC 6803 at 10 uM. The format is functional.
The test system of assay [4] is Rhizoctonia solani. Briefly: Antifungal activity against Rhizoctonia solani at 100 ug/ml. The format is functional.
The test system of assay [5] is Colletotrichum orbiculare. Briefly: Antifungal activity against Colletotrichum orbiculare at 100 ug/ml. The format is functional.
For assay [6], the system named is Alternaria solani. The experiment in a line: Antifungal activity against Alternaria solani at 100 ug/ml. The format is functional.
Assay [7] concerns Botrytis cinerea. The experiment in a line: Antifungal activity against Botrytis cinerea at 100 ug/ml. The format is functional.

Structures are written as SMILES.

In assay [1], `Cc1ncc(Cn2cc(CSc3nnc(-c4ccccc4Cl)o3)nn2)c(N)n1` showed an EC50 of 2.28 µM. For the same compound, half-maximal inhibition in assay [2] (IC50) required 12.4 µM.
In turn, `Cc1ncc(Cn2cc(COc3ccc(Cl)cc3Cl)nn2)c(N)n1` yielded an EC50 in assay [1] of over 50 µM. In assay [2], this compound displayed an IC50 of 18.7 µM. The same compound had an inhibition at 10 µM in assay [3] of under 30%.
In the case of `Cc1ncc(Cn2cc(CSc3nnc(-c4cccc([N+](=O)[O-])c4)o3)nn2)c(N)n1`, the EC50 in assay [1] worked out at 5.14 µM. The compound further gave an IC50 in assay [2] of 10.4 µM. Moreover, the inhibition at 100 µg/mL in assay [4] is 60%; in assay [5], 40%; in assay [6] it was 48%; in assay [7], 59%. Besides, 10 µM produced 90% inhibition in assay [3].
On to `Cc1ncc(Cn2cc(CSc3nnc(-c4ccc([N+](=O)[O-])cc4Cl)o3)nn2)c(N)n1`, for which a half-maximal effect in assay [1] (EC50) was put at 6.37 µM. In assay [2], half-maximal inhibition (IC50) required 12.8 µM. Further, the inhibition at 100 µg/mL in assay [4] turned out to be 46%; in assay [5], 38%; in assay [6], 35%; in assay [7], 54%.
The compound `Cc1ncc(Cn2cc(CSc3nnc(-c4cc([N+](=O)[O-])cc([N+](=O)[O-])c4)o3)nn2)c(N)n1` registered a concentration giving a half-maximal response (EC50) in assay [1] of 2.33 µM. The compound further returned a concentration for half-maximal inhibition (IC50) in assay [2] of 8.61 µM. Further, the inhibition at 100 µg/mL in assay [4] stood at 30%; in assay [5] it was 33%; in assay [6], 30%; in assay [7], 41%. Testing at 10 µM in assay [3] gave an inhibition of 90%.
Consider `Cc1ncc(Cn2cc(CSc3nnc(-c4ccc(C(F)(F)F)cc4)o3)nn2)c(N)n1`, for which, in assay [1], a half-maximal response (EC50) required 5.35 µM. Also, 15.9 µM corresponded to half-maximal inhibition in assay [2] (IC50). The inhibition at 100 µg/mL came out at 0% in assay [4], 45% in assay [5], 35% in assay [6] and 45% in assay [7]. Besides, in assay [3], the inhibition at 10 µM worked out at 90%.
For `Cc1ncc(Cn2cc(CSc3nnc(-c4ccc(F)cc4)o3)nn2)c(N)n1`, the EC50 in assay [1] is 5.34 µM. In assay [2], this compound yielded an IC50 of 9.11 µM. Further, the inhibition at 100 µg/mL came out at 0% in assay [4], 32% in assay [5], 44% in assay [6] and 60% in assay [7]. The inhibition at 10 µM in assay [3] was 90%.
For `Cc1ncc(Cn2cc(CSc3nnc(-c4ccc(Cl)cc4Cl)o3)nn2)c(N)n1`, the EC50 in assay [1] came to 5.99 µM. The same compound showed an IC50 in assay [2] of 13.2 µM.
Compound `Cc1ncc(Cn2cc(COc3ccc(Cl)cc3)nn2)c(N)n1` came in with an EC50 in assay [1] of over 50 µM. Besides, the IC50 in assay [2] amounted to 26.4 µM. This compound also came in with an inhibition at 10 µM in assay [3] of under 30%.
For the compound `Cc1ncc(Cn2cc(CSc3nnc(-c4ccccc4)o3)nn2)c(N)n1`, in assay [1], the response was half-maximal at 5.15 µM (EC50). For the same compound, the midpoint of inhibition in assay [2], the IC50, lay at 7.87 µM. Also, the inhibition at 100 µg/mL is 30% in assay [4], 40% in assay [5], 47% in assay [6] and 60% in assay [7]. The same compound gave an inhibition at 10 µM in assay [3] of 90%.
In turn, `Cc1ncc(Cn2cc(CSc3nnc(-c4ccccc4F)o3)nn2)c(N)n1` had an EC50 in assay [1] of 8.05 µM. The same compound came in with an IC50 in assay [2] of 19.2 µM. Besides, the inhibition at 100 µg/mL in assay [4] was 0%; in assay [5], 32%; in assay [6], 40%; in assay [7] it was 28%.
In assay [1], `Cc1ncc(Cn2cc(CSc3nnc(-c4sc(N)nc4C(F)(F)F)n3N)nn2)c(N)n1` showed an EC50 of 3.24 µM. Moreover, the midpoint of inhibition in assay [2], the IC50, lay at 5.03 µM. The inhibition at 100 µg/mL in assay [4] came out at 11%; in assay [5], 35%; in assay [6], 21%; in assay [7] it was 20%. For the same compound, the inhibition at 10 µM in assay [3] turned out to be 90%.
`CNc1nc(C(F)(F)F)c(-c2nnc(SCc3cn(Cc4cnc(C)nc4N)nn3)n2N)s1` showed an EC50 in assay [1] of 9.86 µM. The same compound displayed an IC50 in assay [2] of 15.7 µM. In addition, the inhibition at 100 µg/mL amounted to 11% in assay [4], 28% in assay [5], 21% in assay [6] and 8% in assay [7].
Regarding `Cc1ncc(Cn2cc(CSc3nnc(-c4ccc([N+](=O)[O-])cc4)o3)nn2)c(N)n1`, the EC50 in assay [1] stood at 9.04 µM. For the same compound, the half-maximal inhibitory concentration (IC50) in assay [2] was 7.59 µM. Also, the inhibition at 100 µg/mL in assay [4] came out at 55%; in assay [5], 35%; in assay [6], 60%; in assay [7] it was 45%.
Consider `Cc1ncc(Cn2cc(COc3ccccc3[N+](=O)[O-])nn2)c(N)n1`, for which the EC50 in assay [1] is over 50 µM. For the same compound, the IC50 in assay [2] worked out at 36.3 µM. In assay [3], the inhibition at 10 µM is under 30%.
`Cc1ncc(Cn2cc(CSc3nnc(-c4ccc(Cl)cc4)o3)nn2)c(N)n1` registered a 50% effective concentration (EC50) in assay [1] of 5.25 µM. Moreover, the IC50 in assay [2] came out at 7.08 µM. Further, the inhibition at 100 µg/mL in assay [4] was determined as 46%; in assay [5] it was 52%; in assay [6] it was 60%; in assay [7], 45%. The same compound returned an inhibition at 10 µM in assay [3] of 90%.
Consider `Cc1ncc(Cn2cc(COc3ccc([N+](=O)[O-])cc3)nn2)c(N)n1`, for which, in assay [1], the EC50 is over 50 µM. The IC50 in assay [2] amounted to 8.8 µM. The inhibition at 10 µM in assay [3] is under 30%.
`Cc1ncc(Cn2cc(CSc3nnc(-c4sc(N)nc4C)n3N)nn2)c(N)n1` came in with an EC50 in assay [1] of 2.3 µM. This compound came in with an IC50 in assay [2] of 7.02 µM. Further, the inhibition at 100 µg/mL in assay [4] is 16%; in assay [5], 26%; in assay [6], 29%; in assay [7], 16%. The same compound displayed an inhibition at 10 µM in assay [3] of 90%.
With `CNc1nc(C)c(-c2nnc(SCc3cn(Cc4cnc(C)nc4N)nn3)n2N)s1`, in assay [1], a half-maximal effect (EC50) was put at 2.99 µM. For the same compound, half-maximal inhibition in assay [2] (IC50) was put at 11.1 µM. Moreover, the inhibition at 100 µg/mL was determined as 17% in assay [4], 16% in assay [5], 25% in assay [6] and 11% in assay [7]. In assay [3], the inhibition at 10 µM is 90%.
As for `Cc1ncc(Cn2cc(CSc3nnc(-c4ccccc4[N+](=O)[O-])o3)nn2)c(N)n1`, in assay [1], the EC50 was found to be 4.76 µM. The same compound yielded a concentration for half-maximal inhibition (IC50) in assay [2] of 9.84 µM. Further, the inhibition at 100 µg/mL in assay [4] was determined as 40%; in assay [5] it was 48%; in assay [6], 58%; in assay [7], 54%. Further, testing at 10 µM in assay [3] gave an inhibition of 90%.
As to `Cc1ncc(Cn2cc(COc3ccccc3)nn2)c(N)n1`, the EC50 in assay [1] was over 50 µM. The IC50 in assay [2] amounted to 55.1 µM. This compound gave an inhibition at 10 µM in assay [3] of under 30%.
